ChEMBL document CHEMBL1137772, “Site-activated multifunctional chelator with acetylcholinesterase and neuroprotective-neurorestorative moieties for Alzheimer's therapy” (J Med Chem, 2009)
Activity calls are given as the source filed them. The rule behind the calls is not given here.

Key:
[1] = target: T1, Acetylcholinesterase (Rattus norvegicus) (UniProt P37136); experiment: Inhibition of AChE in Wistar rat brain homogenates at 1 uM by Ellman's method; format: tissue-based; settings: TDE = time-dependent effect
T1 sequence (whole entry): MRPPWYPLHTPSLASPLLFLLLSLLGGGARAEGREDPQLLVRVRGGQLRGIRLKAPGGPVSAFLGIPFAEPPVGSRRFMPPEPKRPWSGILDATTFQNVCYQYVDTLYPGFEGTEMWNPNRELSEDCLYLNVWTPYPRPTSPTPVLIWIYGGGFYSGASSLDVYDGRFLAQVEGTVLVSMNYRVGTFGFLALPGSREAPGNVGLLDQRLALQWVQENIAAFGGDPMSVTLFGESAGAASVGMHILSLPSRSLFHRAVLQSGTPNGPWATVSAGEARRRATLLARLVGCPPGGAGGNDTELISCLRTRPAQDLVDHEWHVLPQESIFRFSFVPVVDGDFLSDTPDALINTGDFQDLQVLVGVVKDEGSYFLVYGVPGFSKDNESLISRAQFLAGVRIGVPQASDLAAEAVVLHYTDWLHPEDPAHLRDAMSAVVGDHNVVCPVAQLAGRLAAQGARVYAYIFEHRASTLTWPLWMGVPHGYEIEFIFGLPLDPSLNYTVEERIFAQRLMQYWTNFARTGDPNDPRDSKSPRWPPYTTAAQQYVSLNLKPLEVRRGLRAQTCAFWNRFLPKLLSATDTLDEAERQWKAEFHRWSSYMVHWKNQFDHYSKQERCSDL
In short: (§1)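 Modified Ellman method on rat brain homogenate enzymes, with acetylthiocholine as AChE substrate and butyrylthiocholine as BuChE substrate. For concentration–response, enzymes were preincubated with inhibitor for 3 h, and IC50 was obtained by nonlinear curve fitting. Mean ± SEM of three to five independent experiments, each in triplicate. The 1 µM AChE inhibition was followed as a time course.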

[2] = target: Butyrylcholinesterase (Rattus norvegicus) (UniProt Q9JKC1); experiment: Inhibition of BuChE in Wistar rat brain homogenates at 1 uM by Ellman's method; format: tissue-based; settings: TDE = time-dependent effect
SH-SY5Y [3] = experiment: Cytotoxicity against human SH-SY5Y cells assessed as decrease in cell viability at 10 uM after 48 hrs by MTT assay relative to control; format: cell-based
In short: (§2)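 Human SH-SY5Y neuroblastoma cells were exposed to compound for 48 h, and viability was read by MTT assay. Mean ± SEM of three independent experiments.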

SH-SY5Y [4] = experiment: Cytotoxicity against human SH-SY5Y cells assessed as decrease in cell viability at 50 uM after 48 hrs by MTT assay relative to control; format: cell-based; in short: as §2
SH-SY5Y [5] = experiment: Cytotoxicity against human SH-SY5Y cells assessed as cell viability at 1 uM after 48 hrs by MTT assay relative to control; format: cell-based; in short: as §2
SH-SY5Y [6] = experiment: Cytotoxicity against human SH-SY5Y cells assessed as decrease in cell viability at 25 uM after 48 hrs by MTT assay relative to control; format: cell-based; in short: as §2
Butyrylcholinesterase = Butyrylcholinesterase (Rattus norvegicus, UniProt Q9JKC1); experiment: Inhibition of BuChE in Wistar rat brain homogenates by Ellman's method; format: tissue-based; in short: as §1
Acetylcholinesterase = target: T2, Acetylcholinesterase (Rattus norvegicus, UniProt P37136); experiment: Inhibition of AChE in Wistar rat brain homogenates by Ellman's method; format: tissue-based; in short: as §1
T2 sequence (P37136 whole entry): T1 sequence (whole entry)

[7] = target: Acetylcholinesterase (Electrophorus electricus) (UniProt O42275); experiment: […] of electric eel AChE-mediated drug hydrolysis assessed as release of HLA20-copper complex at 0.2 mM by UV visible spectroscopy in presence of CuSO4
In short: (§3)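 UV/vis absorption spectra were recorded in 5% NH4Ac, pH 7. Prochelator (0.2 mM) was activated before adding CuSO4 or FeSO4 (0.2 mM).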

[8] = target: Acetylcholinesterase (Electrophorus electricus) (UniProt O42275); experiment: Induction of electric eel AChE-mediated drug hydrolysis assessed as release of HLA20-iron complex at 0.2 mM by UV visible spectroscopy in presence of FeSO4; in short: as §3
Rattus norvegicus = organism: Rattus norvegicus; experiment: Selectivity ratio of IC50 for BuChE to IC50 for AChE in Wistar rat brain homogenates; format: tissue-based; in short: as §1

Chain of Butyrylcholinesterase (Rattus norvegicus) (Q9JKC1 as listed by the source): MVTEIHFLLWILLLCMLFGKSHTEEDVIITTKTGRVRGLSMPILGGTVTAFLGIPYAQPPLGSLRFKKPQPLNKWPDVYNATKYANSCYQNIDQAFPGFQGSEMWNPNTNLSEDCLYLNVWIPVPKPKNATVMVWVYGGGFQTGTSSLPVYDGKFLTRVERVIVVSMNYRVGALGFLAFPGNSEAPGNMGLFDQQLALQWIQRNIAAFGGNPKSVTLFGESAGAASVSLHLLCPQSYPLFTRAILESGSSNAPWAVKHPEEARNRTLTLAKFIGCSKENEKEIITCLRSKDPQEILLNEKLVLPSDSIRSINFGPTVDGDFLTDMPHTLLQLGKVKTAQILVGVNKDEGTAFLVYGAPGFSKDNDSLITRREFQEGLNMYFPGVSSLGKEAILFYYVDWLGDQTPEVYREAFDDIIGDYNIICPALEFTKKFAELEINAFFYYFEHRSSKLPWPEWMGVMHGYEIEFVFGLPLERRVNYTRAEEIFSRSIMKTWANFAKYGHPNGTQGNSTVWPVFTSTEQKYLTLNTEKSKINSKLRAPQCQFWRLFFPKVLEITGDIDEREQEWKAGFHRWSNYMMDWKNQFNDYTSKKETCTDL
Chain of Acetylcholinesterase (Electrophorus electricus) (O42275 24-633 limits assumed): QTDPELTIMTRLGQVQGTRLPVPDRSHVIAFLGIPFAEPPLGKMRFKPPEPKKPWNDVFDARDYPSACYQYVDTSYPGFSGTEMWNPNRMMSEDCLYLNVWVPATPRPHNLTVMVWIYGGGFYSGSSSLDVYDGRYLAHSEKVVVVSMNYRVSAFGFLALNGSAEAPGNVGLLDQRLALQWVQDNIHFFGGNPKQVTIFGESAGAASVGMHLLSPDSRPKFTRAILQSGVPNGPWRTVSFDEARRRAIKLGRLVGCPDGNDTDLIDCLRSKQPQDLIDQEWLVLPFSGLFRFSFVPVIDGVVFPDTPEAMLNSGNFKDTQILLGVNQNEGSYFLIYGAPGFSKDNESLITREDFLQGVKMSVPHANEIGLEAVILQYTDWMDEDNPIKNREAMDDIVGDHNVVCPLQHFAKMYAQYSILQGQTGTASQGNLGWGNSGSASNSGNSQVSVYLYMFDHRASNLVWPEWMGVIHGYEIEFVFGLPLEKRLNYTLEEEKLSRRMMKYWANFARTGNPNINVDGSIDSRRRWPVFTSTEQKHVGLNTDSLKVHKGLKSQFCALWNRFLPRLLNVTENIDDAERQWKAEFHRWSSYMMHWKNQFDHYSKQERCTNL
Chain of Butyrylcholinesterase (Q9JKC1 whole entry): as the sequence (Q9JKC1 as listed by the source) above

SMILES | Activity [1] | Activity [2] | Activity (SH-SY5Y [3]) | Activity (SH-SY5Y [4]) | Activity (SH-SY5Y [5]) | Activity (SH-SY5Y [6]) | IC50 (Butyrylcholinesterase) | IC50 (Acetylcholinesterase) | Activity [7] | Activity [8] | Ratio IC50 (Rattus norvegicus)
CCN(C)C(=O)Oc1cccc([C@H](C)N(C)C)c1 | tde | tde | – | – | – | – | – | – | – | – | –
C#CCN1CCN(Cc2ccc(O)c3ncccc23)CC1 | – | – | 60% | 98% | Non-toxic | 87% | – | – | – | – | –
C#CCN1CCN(Cc2ccc(OC(=O)N(C)C)c3ncccc23)CC1 | tde | tde | Non-toxic | Toxic | Non-toxic | Toxic | 42.6 µM | 0.5 µM | Active | Active | 85
